# Assay outcomes: PubChem BioAssay, several laboratories
# This is a sample that favours compounds with a hit; in the whole collection about 12% have one here.
# ABCB1 block – blocks JC-1 efflux by human ABCB1 transporter. P08183. AID 1326. 190,000 tested, 0.067% active. inhibition, % at 6.6 µM. CCRF-Adr cells, flow cytometry; in the data active means inhibition above about 40%;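 further: 0% = vehicle and 100% = reference inhibitor; higher value means more JC-1 retained so stronger ABCB1 efflux block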
# WT yeast gro inh – growth inhibition of WT yeast, mitochondrial fusion screen | mitochondrial fusion phenotypic screen, WT strain | inhibition, % at 10 µM | 190,000 tested, 2.1% active; in the data active means inhibition above about 58%; tested in S. cerevisiae
# RAM network inh – blocks the yeast RAM network; inhibition, % at 50 µM; S. cerevisiae dse1pr::URA3 reporter, 5-FOA growth OD615, 2 d; analog-sensitive cbk1-as2 kinase mutant strain; 190,000 tested, 1.8% active;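 active means inhibition above a set limit, 3 SD over mean compound inhibition, cut at about 8.4% in these data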;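 further: 0% = DMSO-only wells with no growth and 100% = 10 µM 1-NA-PP1 full growth; inhibition rescues growth on 5-FOA so higher OD means more RAM inhibition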
# L major viab – inhibitors of Leishmania major promastigote growth. Leishmania major promastigotes, resazurin fluorescence viability. inhibition, % at 10 µM. 200,000 tested, 9% active. AID 1063; in the data active means inhibition above about 50%;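 further: promastigotes grown with compound for 44 hours at 28 °C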
# ABCG2 block – blocks JC-1 efflux by human ABCG2 transporter. Q9UNQ0. IgMXP3 cells, flow cytometry. inhibition, % at 6.6 µM. 190,000 tested, 0.1% active;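 active means inhibition above 80%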;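 further: 0% = DMSO and 100% = nicardipine control wells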
#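 Test system: IgMXP3 (ABCG2) plus far-red-tagged CCRF-Adr (ABCB1) cells. Reagent: JC-1 dye as substrate. Timing: 10 min exposure at 25 °C with rotation, no wash. Measured by: flow cytometric JC-1 green MFI at 530 nm. Read-out: percent efflux inhibition, scaled nicardipine 100% to DMSO 0%. Control set: nicardipine and DMSO wells.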
# An asterisk follows results filed as active.
SMILES,ABCB1 block,WT yeast gro inh,RAM network inh,L major viab,ABCG2 block
CCN(CC(O)COc1ccc(OCC(O)CN(CC)C2CCCCC2)cc1)C1CCCCC1 (stereo not drawn),0,1,0,100*,0
CC1CN(CCCCOc2ccc(F)cc2)CC(C)O1 (stereo not drawn),0,15,0,85*,7
CCc1nnc(NC(=O)C2Cc3ccccc3CN2S(=O)(=O)CC)s1 (stereo not drawn),1,6,2,-2,4
COc1ccc2c(c1)CCC1=C2NC(=S)NC1c1ccc(N(C)C)cc1 (stereo not drawn),1,81*,0,90*,3
Cc1sc(NC(=O)c2sc3nc4c(C)cccc4cc3c2N)c(C#N)c1C,3,15,4,56*,3
Cc1cc(C(=O)COC(=O)c2cccnc2Cl)c(C)n1-c1c(C)n(C)n(-c2ccccc2)c1=O,0,0,2,-6,0
O=C1c2cccc3c(N4CCCCC4)ccc(c23)C(=O)N1c1ccccn1,3,-8,3,31,6
NS(=O)(=O)c1cccc(NC(=O)CSc2nc3ccccc3c(=O)n2CCCN2CCOCC2)c1,1,5,2,-8,5
COc1ccc(NC(=O)c2oc3ccccc3c2NC(=O)c2ccc3c(c2)OCO3)cc1,1,10,3,100*,4
COc1cc2c(cc1OC)CN(c1nc(CN3CCCCC3)nc3sc4c(c13)CCCC4)CC2,20,7,0,99*,13
COc1cccc(CNCC(O)(c2ccc(Cl)cc2)c2ccc(Cl)cc2)c1,2,-5,0,65*,3
COc1c(Cl)cc(Cl)cc1C(=O)Nc1ccc(NC(C)=O)cc1,1,1,1,60*,5
CCOC(=O)C1=C(C)NC(=O)NC1c1ccccc1Cl (stereo not drawn),0,6,1,6,1
CC1=NC(C#N)=C(C#N)NC(C)(C)C1,0,0,0,-7,3
Cc1cc(C)cc(C(=O)NCC(=O)OCC(=O)N2CCN(S(=O)(=O)c3ccc4ccccc4c3)CC2)c1,0,-1,5,-6,-2
COC(=O)CCCn1c(C)cc(C(=O)CCl)c1C,-3,16,3,100*,0
O=c1oc2cc(Cl)ccc2n1CSc1nc2ccccc2s1,0,36,8,4,2
CCOC(=O)Cn1cc(C#N)c2cccc(CC)c21,0,14,0,16,3
CC1(C)Cc2c(ccc3ccccc23)C(=O)N1,0,-24,3,39,1
COc1ccc(CCC(=O)Nc2cc(Cl)ccc2N2CCN(C)CC2)cc1,2,-1,0,9,4
O=C(Nc1ccn(-c2ccccc2)n1)c1ccc(S(=O)(=O)N2CCCCCC2)cc1,1,21,7,66*,29
CCCCCCCCCn1c2c(c(=N)c3c1CCC3)CCC2,0,75,-2,100*,-2
Cc1ccc(N(CC(O)CN2CCCC2)S(=O)(=O)c2ccc(C)cc2)cc1 (stereo not drawn),1,-12,0,28,3
CC(C)CN1CCNC(=O)C1CC(=O)NCCCN1CCCc2ccccc21 (stereo not drawn),0,10,1,-3,0
O=[N+]([O-])c1ccc(NC(=S)NCCc2ccc(F)cc2)cc1,0,85*,-1,20,9
SMILES,ABCB1 block,WT yeast gro inh,RAM network inh,L major viab,ABCG2 block
CCOC(=O)c1c(N)n(CCOC(=O)c2cccs2)c2nc3ccccc3nc12,3,-1,2,60*,4
COc1ccc(-n2c(C)cc(C(=O)CN3CCC(C)CC3)c2C)cc1,0,-9,2,92*,0
CCC1CCC(c2nnc(-c3ccc([N+](=O)[O-])cc3)o2)CC1 (stereo not drawn),0,14,5,-8,6
COCCCNCCOCCOc1c(OC)cccc1OC,1,-7,0,83*,9
COC(=O)c1[nH]c2ccc(Br)cc2c1NC(=O)C(C)N1CCN(C2CCCCC2)CC1 (stereo not drawn),3,-11,-1,100*,8
O=C1C(NS(=O)(=O)c2cccs2)=C(N2CCN(c3cccc(C(F)(F)F)c3)CC2)C(=O)c2ccccc21,0,29,4,62*,0
